Results published in ChEMBL document CHEMBL4819106, “Aminopyrazole based CDK9 PROTAC sensitizes pancreatic cancer cells to venetoclax” (Bioorg Med Chem Lett, 2021).
Active and inactive are the calls of the source. The calls are words filed in the database; no cut-off is given here.

Molecular target: Protein cereblon/Cyclin-dependent kinase 9 (Homo sapiens, UniProt P50750+Q96SW2)
Test: Protac activity at CDK9/CRBN in human HEK293 cells assessed as degradation of CDK9 at 0.01 to 10 uM incubated for 24 hrs by Western blot analysis
Assay type: cell-based
Details: dose 0.01-10 µM
Method in brief: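 HEK293 cells were treated with increasing concentrations (0.01–10 μM) for 24 hr. Lysates were analysed by western blot for CDK9 degradation.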

Sequence of Protein cereblon/Cyclin-dependent kinase 9 (P50750 whole entry, looked up): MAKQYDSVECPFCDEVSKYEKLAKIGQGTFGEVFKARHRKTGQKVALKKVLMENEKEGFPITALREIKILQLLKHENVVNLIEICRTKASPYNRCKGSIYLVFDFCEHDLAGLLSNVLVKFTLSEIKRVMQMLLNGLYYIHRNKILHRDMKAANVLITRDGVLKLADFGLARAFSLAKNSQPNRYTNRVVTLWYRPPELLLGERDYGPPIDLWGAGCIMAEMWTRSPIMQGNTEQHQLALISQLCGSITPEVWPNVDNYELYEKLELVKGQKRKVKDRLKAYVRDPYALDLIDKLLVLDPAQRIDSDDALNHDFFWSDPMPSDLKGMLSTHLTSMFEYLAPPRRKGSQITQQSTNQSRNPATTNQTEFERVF
Sequence of Protein cereblon/Cyclin-dependent kinase 9 (Q96SW2 whole entry, looked up): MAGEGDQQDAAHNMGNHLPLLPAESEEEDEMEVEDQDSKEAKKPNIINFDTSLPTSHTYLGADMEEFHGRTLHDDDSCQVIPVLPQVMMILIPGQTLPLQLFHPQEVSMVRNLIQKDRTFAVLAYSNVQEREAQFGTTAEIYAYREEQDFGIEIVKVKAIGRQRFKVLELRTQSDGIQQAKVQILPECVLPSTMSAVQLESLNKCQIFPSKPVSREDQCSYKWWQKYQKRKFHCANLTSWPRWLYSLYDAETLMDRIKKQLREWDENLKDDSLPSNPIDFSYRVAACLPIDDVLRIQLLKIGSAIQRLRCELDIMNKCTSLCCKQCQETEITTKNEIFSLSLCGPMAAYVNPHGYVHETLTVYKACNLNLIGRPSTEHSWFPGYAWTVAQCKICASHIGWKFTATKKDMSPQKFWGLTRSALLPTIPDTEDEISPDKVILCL

Structure (SMILES) | Activity
O=C(COc1ccc(CC(=O)Nc2cc(C3CCC3)[nH]n2)cc1)NCCOCCOCCNc1cccc2c1C(=O)N(C1CCC(=O)NC1=O)C2=O (stereo not drawn) | inactive
O=C(COc1ccc(CC(=O)Nc2cc(C3CCC3)[nH]n2)cc1)NCCCOCCOCCOCCCNc1cccc2c1C(=O)N(C1CCC(=O)NC1=O)C2=O (stereo not drawn) | inactive
O=C(COc1ccc(CC(=O)Nc2cc(C3CCC3)[nH]n2)cc1)NCCCCNc1cccc2c1C(=O)N(C1CCC(=O)NC1=O)C2=O (stereo not drawn) | inactive
